The source of these data is ChEMBL document CHEMBL1926610, “Design and synthesis of pyridone inhibitors of non-nucleoside reverse transcriptase” (Bioorg Med Chem Lett, 2011).

Data set [1] in a line: Inhibition of Human immunodeficiency virus wild type reverse transcriptase by SPA assay. In outline:
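Wild-type HIV RT enzyme inhibition measured in a standard SPA assay. Values are geometric mean of at least two determinations.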

The target of data set [2] is Human immunodeficiency virus type 1 reverse transcriptase (Human immunodeficiency virus 1, UniProt Q72547, K103N). The data set is described as follows: Inhibition of Human immunodeficiency virus reverse transcriptase K103N mutant by SPA assay. In outline:
(§1)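 Scintillation proximity assay (SPA) of mutant RT enzyme inhibition. Values are geometric means of at least two determinations.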

The target in data set [3] is Human immunodeficiency virus type 1 reverse transcriptase (Human immunodeficiency virus 1, UniProt Q72547, Y181C). The data set is described as follows: Inhibition of Human immunodeficiency virus reverse transcriptase Y181C mutant by SPA assay. In outline:
as §1

Data set [4] has as its system Human immunodeficiency virus. In words: Antiviral activity against Human immunodeficiency virus expressing wild type RT infected in human MT4 cells by p24 antigen assay in the presence of 10% FBS. The data set is classed as functional. The note with it: Human immunodeficiency virus 1, MT4; read-out: CIC95. The method, boiled down: (§2)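 CIC95 = concentration at which spread of virus is inhibited by >95% in MT-4 human T-lymphoid cells in RPMI 1640 medium containing either 10% FBS or 50% normal human serum (to assess protein binding). Geometric mean of at least 2 determinations.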

For data set [5], the system named is Human immunodeficiency virus. In words: Antiviral activity against Human immunodeficiency virus expressing RT K103N mutant infected in human MT4 cells by p24 antigen assay in the presence of 10% FBS. The data set is classed as functional. The note with it: Human immunodeficiency virus 1, MT4; read-out: CIC95. In outline:
(§3)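 Spread assay in MT-4 human T-lymphoid cells in RPMI 1640 with 10% FBS. CIC95 is the concentration inhibiting viral spread by >95%, reported as the geometric mean of at least 2 determinations. Cytotoxicity was checked up to 8.3 μM.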

Data set [6] concerns Human immunodeficiency virus. The data set is described as follows: Antiviral activity against Human immunodeficiency virus expressing RT K103N/Y181C double mutant infected in human MT4 cells by p24 antigen assay in the presence of 10% FBS. Format: functional. The note with it: Human immunodeficiency virus 1, MT4; read-out: CIC95. The method, boiled down: as §3
Data set [7] concerns Human immunodeficiency virus. In words: Antiviral activity against Human immunodeficiency virus expressing wild type RT infected in human MT4 cells by p24 antigen assay in the presence of 50% normal human serum. The data set is classed as functional. As to conditions: Human immunodeficiency virus 1, MT4; read-out: CIC95. In outline: as §2
For data set [8], the system named is MT4. In words: Cytotoxicity against human MT4 cells up to 8.3 uM. Format: cell-based. The method, boiled down:
(§4)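 Cytotoxicity in MT-4 human T-lymphoid cells run alongside the cell culture antiviral assay (RPMI 1640, 10% FBS or 50% NHS), tested up to the assay upper limit of 8.3 μM.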

Data set [9] in a line: Volume of distribution in Sprague-Dawley rat at 10 mg/kg, po and 2 mg/kg, iv. The data set is classed as ADME, organism-based. The note with it: in vivo. In outline:
(§5)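 Sprague Dawley rats given iv dose 2 mpk as a DMSO solution via indwelling jugular vein cannula, and p.o. dose 10 mpk as aqueous methylcellulose (methocel) suspension. Plasma levels by LC-MS; absolute oral bioavailability from comparison of mean plasma AUC. Average of at least 2 rats.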

Data set [10] in a line: Plasma clearance in Sprague-Dawley rat at 10 mg/kg, po and 2 mg/kg, iv. The data set is classed as ADME, organism-based. The method, boiled down:
as §5

The nature of data set [11]: Oral bioavailability in Sprague-Dawley rat at 10 mg/kg. As to conditions: in vivo. Format: ADME, organism-based. In outline:
as §5

Data set [12] relates to Rattus norvegicus. In words: Dose normalized AUC in Sprague-Dawley rat at 10 mg/kg, po. The arrangement: dose 10 mg/kg, route oral. As to conditions: in vivo. Format: ADME, organism-based. In outline: as §5
The nature of data set [13]: Volume of distribution in Sprague-Dawley rat at 1 mg/kg, iv. The data set is classed as ADME, organism-based. The arrangement: dose 1 mg/kg, route intravenous. The note with it: in vivo. The method, boiled down:
(§6)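 Sprague Dawley rats dosed iv at 1 mpk in DMSO via indwelling jugular vein cannula, no oral arm. Plasma concentrations by LC-MS.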

Data set [14] in a line: Plasma clearance in Sprague-Dawley rat at 1 mg/kg, iv. Also on record: dose 1 mg/kg, route intravenous. The data set is classed as ADME, organism-based. In outline: as §6
A short description of data set [15]: Half life in Sprague-Dawley rat at 1 mg/kg, iv. The data set is classed as ADME, organism-based. Also on record: dose 1 mg/kg, route intravenous. As to conditions: in vivo. The method, boiled down:
as §6

Data set [16] relates to MT4. The data set is described as follows: Cytotoxicity against human MT4 cells. Format: cell-based. In outline: as §4
For data set [17], the system named is Human immunodeficiency virus. In words: Antiviral activity against Human immunodeficiency virus expressing RT Y181C mutant infected in human MT4 cells by p24 antigen assay in the presence of 10% FBS. Format: functional. As to conditions: Human immunodeficiency virus 1, MT4; read-out: CIC95. In outline:
as §3

Data set [18] concerns Human immunodeficiency virus. In words: Antiviral activity against Human immunodeficiency virus expressing RT K103N/Y181C double mutant infected in human MT4 cells by p24 antigen assay in the presence of 10% FBS relative to MK-4965. The data set is classed as functional.
The subject of data set [19] is Human immunodeficiency virus. In words: Antiviral activity against Human immunodeficiency virus expressing RT K103N mutant infected in human MT4 cells by p24 antigen assay in the presence of 50% normal human serum. Format: functional. As to conditions: Human immunodeficiency virus 1, MT4; read-out: CIC95. In outline:
(§7)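 MT-4 human T-lymphoid cells were kept in RPMI 1640 containing 50% normal human serum to assess protein binding. Readout is CIC95, the concentration blocking >95% of virus spread. Values are geometric means of at least 2 determinations.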

The subject of data set [20] is Human immunodeficiency virus. In words: Antiviral activity against Human immunodeficiency virus expressing RT Y181C mutant infected in human MT4 cells by p24 antigen assay in the presence of 50% normal human serum. Format: functional. As to conditions: Human immunodeficiency virus 1, MT4; read-out: CIC95. The method, boiled down:
as §7

In data set [21] the test system is Human immunodeficiency virus. The data set is described as follows: Antiviral activity against Human immunodeficiency virus expressing RT K103N/Y181C double mutant infected in human MT4 cells by p24 antigen assay in the presence of 50% normal human serum. Format: functional. The note with it: Human immunodeficiency virus 1, MT4; read-out: CIC95. In outline: as §7

Data set [22] can be described thus: Plasma protein binding in human. The note with it: read-out: PPB (converted). Format: ADME, cell-free.
For data set [23], the system named is Human immunodeficiency virus. The data set is described as follows: Antiviral activity against Human immunodeficiency virus expressing wild type RT infected in human MT4 cells by p24 antigen assay in the presence of 50% normal human serum relative to MK-4965. Format: functional.
The test system of data set [24] is Human immunodeficiency virus. In words: Antiviral activity against Human immunodeficiency virus expressing wild type RT infected in human MT4 cells by p24 antigen assay in the presence of 50% normal human serum relative to TMC-278. Format: functional.
Data set [25] has as its system Human immunodeficiency virus. The data set is described as follows: Antiviral activity against Human immunodeficiency virus expressing wild type RT infected in human MT4 cells by p24 antigen assay in the presence of 50% normal human serum relative to UK-453061. Format: functional.
The nature of data set [26]: Half life in Sprague-Dawley rat at 10 mg/kg, po and 2 mg/kg, iv. The note with it: in vivo. Format: ADME, organism-based. In outline: as §5

Turning to `Cc1ccn(Cc2n[nH]c3ncccc23)c(=O)c1Oc1cc(Cl)cc(C#N)c1`, the Ki in [1] turned out to be 2.5 nM; in data set [2] it was 3.7 nM; in [3], 3.1 nM. Further, the IC95 was found to be 3.6 nM in data set [4], 10 nM in data set [5], 31 nM in [6] and 12 nM in data set [7]. In addition, the Activity entry in [8] was “Non-toxic”. In data set [9], this molecule yielded a Vd of 3.7 L/kg. The molecule further showed a clearance in [10] of 11 mL/min/kg. The molecule further came in with a bioavailability in [11] of 8.5%. In addition, in [12], the AUC/dose came to 0.31 µM·h.

Regarding `Cc1ccn(CCc2n[nH]c3ncccc23)c(=O)c1Oc1cc(Cl)cc(C#N)c1`, the Ki came out at 25 nM in data set [1], 58 nM in data set [2] and 51 nM in [3]. Further, the values for the IC95 in data set [4], in data set [5] and in data set [7] were 248 nM, 447 nM and 611 nM, respectively. In addition, the Activity entry in [8] is “Non-toxic”. Also, the Vd in data set [13] stood at 0.6 L/kg. Moreover, in data set [14], the clearance amounted to 31 mL/min/kg. The molecule further gave a half-life in data set [15] of 0.75 h.

For `N#Cc1cc(Cl)cc(Oc2c(Cl)ccn(Cc3n[nH]c4ncccc34)c2=O)c1`, the Activity entry in [16] and in [8] was “Non-toxic” throughout. Moreover, the Ki in [1] turned out to be 0.77 nM; in [2], 1.5 nM; in [3], 1 nM. For the same molecule, the IC95 in data set [4] came to 2.4 nM; in [5], 2.9 nM; in [17], 7.8 nM; in data set [6], 7 nM; in data set [7] it was 7.7 nM; in [19], 12 nM. The IC95 in data set [20] came to 20 nM; in data set [21], 69 nM. Further, the “fold change (FC)” value in data set [18] is given as 10; in data set [23], 4; in data set [24] it was 4; in data set [25], 4. Moreover, the fraction unbound in data set [22] was 0.033. The Vd in data set [9] stood at 2 L/kg. Also, the clearance in data set [10] was determined as 12 mL/min/kg. This molecule also had a half-life in data set [26] of 4 h. For the same molecule, the bioavailability in [11] was 57%. This molecule also gave an AUC/dose in [12] of 1.6 µM·h.

Turning to `N#Cc1cc(Cl)cc(Oc2c(Cl)c(Cl)cn(Cc3n[nH]c4ncccc34)c2=O)c1`, the results for the Ki in data set [1], in data set [2] and in data set [3] were 1 nM, 1.6 nM and 1.3 nM, respectively. Further, the IC95 amounted to 4.6 nM in [4]; 11 nM in data set [5]; 15 nM in data set [17]; 31 nM in data set [6]; 15 nM in [7]. The Activity result in data set [8] was “Non-toxic”. This molecule showed a Vd in [9] of 27 L/kg. Further, in [10], the clearance is 27 mL/min/kg. For the same molecule, the half-life in data set [26] is 19 h. In addition, in data set [11], the bioavailability came out at 0%. The same molecule displayed an AUC/dose in data set [12] of 0 µM·h.

Regarding `N#Cc1cc(Cl)cc(Oc2c(Cl)ccn(Cc3n[nH]c4nc(N)ccc34)c2=O)c1`, the inhibition constant Ki in data set [1] came out at 1.3 nM; in data set [2], 2.1 nM; in [3] it was 1.8 nM. For the same molecule, the IC95 was found to be 1.9 nM in [4]; 7.1 nM in data set [5]; 63 nM in [17]; 30 nM in [6]; 11 nM in data set [7]. Further, the Activity entry in [8] is “Non-toxic”. The same molecule returned a Vd in data set [9] of 0.8 L/kg. The molecule further showed a clearance in [10] of 12 mL/min/kg. Also, the half-life in data set [26] was 1.4 h. In data set [11], this molecule displayed a bioavailability of 6%. Besides, the AUC/dose in data set [12] worked out at 0.15 µM·h.

Turning to `N#Cc1cc(Cl)cc(Oc2cc(Cc3n[nH]c4ncccc34)ccc2Cl)c1`, the inhibitory constant (Ki) was found to be 0.24 nM in data set [1], 0.48 nM in [2] and 0.51 nM in data set [3]. Besides, the IC95 in data set [4] is 22 nM; in [5], 211 nM.

With `N#Cc1cc(Cl)cc(Oc2cc(OCc3n[nH]c4nc(N)ccc34)ccc2Cl)c1`, the Activity entry in [16] and in data set [8] was “Non-toxic” throughout. In data set [1], this molecule returned an inhibition constant (Ki) of 0.2 nM. The IC95 in data set [4] came out at 5 nM; in data set [5] it was 12 nM; in data set [17], 27 nM; in data set [6], 73 nM; in data set [7] it was 26 nM; in [19] it was 54 nM. The IC95 in [20] turned out to be 175 nM; in data set [21], 589 nM. Further, in data set [22], the fraction unbound is 0.035.

As for `CCc1nn(CCO)c(CC)c1Oc1cc(C#N)cc(C#N)c1` [LERSIVIRINE], in data set [16], the Activity entry was “Non-toxic”. Moreover, the IC95 was determined as 40 nM in [7], 70 nM in data set [19], 68 nM in data set [20] and 100 nM in data set [21]. Moreover, the fraction unbound in [22] was 0.49.

On to `Cc1cc(/C=C/C#N)cc(C)c1Nc1ccnc(Nc2ccc(C#N)cc2)n1` [RILPIVIRINE], for which, in data set [16], the Activity entry is recorded as “Non-toxic”. The IC95 in data set [7] was 36 nM; in data set [19], 46 nM; in [20], 104 nM; in data set [21], 311 nM. For the same molecule, the fraction unbound in data set [22] is 0.003.

In general, Ki refers to the dissociation constant of the complex between target and ligand, obtained from inhibition or displacement. Broadly, the bioavailability is dose-corrected exposure relative to a reference, in per cent. A higher bioavailability goes with much systemic uptake. In general, half-life refers to the time in which the quantity being followed falls by half. Low values mean fast loss, high ones slow loss.
